OXTR ag – activates the human oxytocin receptor. AID 2435. activation, % at 3 µM. CHO-OTR cells, Fluo-8 calcium fluorescence; normalized: DMSO 0%, oxytocin 100%. actives 0.32% (n = 320,000). P30559;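 active = activation above the mean of all tested compounds plus 3 SD, cutoff set per screening run, cut at about 20% in these data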;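 note: peak over basal fluorescence ratio from a 100 s FLIPR kinetic read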
Target sequence (P30559 whole entry, looked up): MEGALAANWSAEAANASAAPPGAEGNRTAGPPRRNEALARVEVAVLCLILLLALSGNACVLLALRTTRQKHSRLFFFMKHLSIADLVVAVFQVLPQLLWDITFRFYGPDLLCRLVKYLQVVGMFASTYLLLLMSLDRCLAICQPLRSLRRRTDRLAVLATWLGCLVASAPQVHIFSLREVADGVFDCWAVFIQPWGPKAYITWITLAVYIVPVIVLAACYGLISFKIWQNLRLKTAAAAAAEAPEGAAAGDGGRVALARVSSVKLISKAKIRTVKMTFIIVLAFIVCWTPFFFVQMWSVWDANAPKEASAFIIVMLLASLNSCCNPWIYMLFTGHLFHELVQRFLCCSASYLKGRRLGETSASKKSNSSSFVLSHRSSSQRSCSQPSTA
TAAR1 ag – agonists of human TAAR1. CHO RD-HGA16 TAAR1, Fluo-8 calcium fluorescence; vehicle wells 0%, saturating PEA agonist 100%. AID 624467. actives 0.99% (n = 360,000). activation, % at 3 µM;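 active = activation above the mean activation of all test compounds in the run plus 3 SD, cut at about 38% in these data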
Target sequence (Q96RJ0 whole entry, looked up): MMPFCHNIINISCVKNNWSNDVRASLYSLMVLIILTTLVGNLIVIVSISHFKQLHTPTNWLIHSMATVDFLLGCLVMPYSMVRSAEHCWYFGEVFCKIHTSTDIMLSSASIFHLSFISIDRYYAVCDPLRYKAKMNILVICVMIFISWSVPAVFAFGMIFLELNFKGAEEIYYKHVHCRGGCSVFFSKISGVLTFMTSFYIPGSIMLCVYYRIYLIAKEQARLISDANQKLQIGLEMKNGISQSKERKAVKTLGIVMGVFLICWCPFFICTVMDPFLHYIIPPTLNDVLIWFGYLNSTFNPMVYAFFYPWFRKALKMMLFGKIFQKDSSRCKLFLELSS
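Signal – calcium-sensitive Fluo-8 signal, excitation 470-495, emission 515-575 nm · System – RD-HGA16 (CHO) cells co-expressing Gα16 and hTAAR1 · Incubation – 17-24 h seeding, 75 min 37 °C dye, 30 min RT · Compound dosing – 3 µM single concentration · Repeats – no replicates (n 1)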
OXTR potentiator – potentiates the human oxytocin receptor response. actives 0.061% (n = 320,000). CHO-OTR cells, Fluo-8 calcium fluorescence, potentiator mode; 0% = oxytocin EC15, 100% = EC100. activation, % at 3 µM. AID 2445. P30559;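 active = activation above that plate's cutoff, the mean activation of tested compounds plus 3 SD, cut at about 6.6% in these data, passing the limit was not always enough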
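Assay system: CHO-OTR cells, human receptor / Also added: oxytocin at about EC15, sub-maximal agonist stimulus / Dosing: single dose, 3.0 µM nominal final compound concentration / Incubation: 6 min pre-incubation, 100 s read / Technique: Fluo-8 calcium dye fluorescence / Read-out: % activation vs EC15 and EC100 oxytocin / Benchmarks: EC15 oxytocin low, 75 nM oxytocin high / Replicates: singlicate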
TAAR1 antagonist – human TAAR1 antagonism; CHO RD-HGA16 TAAR1, Fluo-8 calcium fluorescence, antagonist; Q96RJ0; inhibition, % at 3 µM; AID 624466; actives 1.5% (n = 360,000);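 active = inhibition above a per-plate cutoff, the mean inhibition of test compounds on that plate plus 3 SD, cut at about 49% in these data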
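Test system: hTAAR1-expressing CHO RD-HGA16 cells, Gα16-coupled; Probe or stimulus: EC80 β-phenethylamine stimulus; Compound dosing: single nominal final test compound concentration of 3 µM; Timing: 140 s kinetic read after compound, 140 s after agonist; Signal: Fluo-8 calcium-sensitive fluorescence; Measure: % inhibition of agonist calcium response; Controls: DMSO and EC80 PEA controls.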
V1aR counter – activates human V1a receptor in oxytocin agonist counter-screen; actives 0.25% (n = 320,000); activation, % at 3 µM; AID 2797; CHO-V1R cells, Fluo-8 calcium fluorescence, agonist mode; 0% DMSO, 100% 3 nM vasopressin;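 active = activation above the mean activation of all tested compounds plus 3 SD, per screening run, cut at about 20% in these data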;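 note: signal is peak over basal fluorescence ratio across a 100 second FLIPR read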
TAAR1 nonsel count – counter-screen for TAAR1 antagonists: nonselective antagonists. shares compounds with TAAR1 antagonist. AID 651780. counterscreen cell line, calcium fluorescence, antagonist mode. actives 77% (n = 2,400). inhibition, % at 3 µM; in the data active = inhibition above about 22%;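 note: CHO-Ga16 host cells stimulated with ATP at an EC80 level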
TAAR1 antag conf – human TAAR1 antagonism, confirmed; AID 651785; inhibition, % at 3 µM; TAAR1-expressing cells, fluorescence antagonist read-out; actives 40% (n = 2,400); shares compounds with TAAR1 antagonist; in the data active = inhibition above about 49%;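 note: CHO-Ga16 host cells challenged with agonist PEA near its EC80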
Ga16 ag counter – nonselective Ga16 agonism, counter-screen | Ga16-expressing cells, calcium fluorescence, agonist counterscreen | activation, % at 3 µM | shares compounds with TAAR1 antagonist | actives 18% (n = 2,400); in the data active = activation above about 12%
TAAR1 ag count – activates human TAAR1 in antagonist counter-screen; shares compounds with TAAR1 antagonist; hTAAR1 cell line, fluorescence activation, agonist mode; activation, % at 3 µM; actives 2% (n = 2,400); AID 651955; in the data active = activation above about 37%;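 note: CHO cells stably expressing TAAR1 with calcium dye readout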
Large screens that a line does not name were inactive (follow-up assays come after a bar, where shown). In the library only some 2.3% were active in any assay of this set; here they are far more common.

COc1ccc(-n2cc(-c3ccccc3)c3c(NN4CCOCC4)ncnc32)cc1	TAAR1 antagonist 56 | TAAR1 nonsel count 25 | TAAR1 antag conf inactive | Ga16 ag counter inactive | TAAR1 ag count inactive
CNC(=O)N(O)C1N(/N=C/c2ccc(N(C)C)cc2)C(=S)SC1(C)C (stereo not given)	none
COc1ccc(N2CCN(C(=O)c3ccc(CS(=O)(=O)c4ccccc4C)o3)CC2)cc1	TAAR1 antagonist 52 | TAAR1 nonsel count 27 | TAAR1 antag conf inactive | Ga16 ag counter inactive | TAAR1 ag count inactive
COc1cccc(NC(=S)N(Cc2ccc(Cl)cc2)Cc2ccc(C(=O)O)cc2)c1	none
CS(=O)(=O)Oc1ccc2c(c1)O/C(=C\c1cccnc1)C2=O	none
CCCc1ccc2oc(C(=O)N3CCC(COC)C3)c(C)c2c1 (stereo not given)	none
Cn1cc(S(=O)(=O)NCC2CCCO2)c(=O)n(C)c1=O (stereo not given)	none
O=C(Nc1cccc(NC(=O)c2ccc(-c3ccc(Br)cc3)o2)c1)c1ccco1	TAAR1 antagonist 69 | TAAR1 nonsel count 33 | TAAR1 antag conf 50 | Ga16 ag counter inactive | TAAR1 ag count inactive
COc1ccc(-c2cc(C(=O)N(C)Cc3cccc(OC)c3OC)c3ccccc3n2)cc1OC	TAAR1 antagonist 62 | TAAR1 nonsel count 28 | TAAR1 antag conf inactive | Ga16 ag counter inactive | TAAR1 ag count inactive
Cc1ccc(-n2c(C)cc(/C=N/NC(N)=S)c2C)cc1	TAAR1 antagonist 90 | TAAR1 nonsel count inactive | TAAR1 antag conf 91 | Ga16 ag counter inactive | TAAR1 ag count inactive
O=C(NCc1ccccc1)N(Cc1cc2cc3c(cc2[nH]c1=O)OCO3)CC1CCCO1 (stereo not given)	none
Cc1cccc(-n2cc(-c3ccccc3)c3c(N4CCOCC4)ncnc32)c1	TAAR1 antagonist 60 | TAAR1 nonsel count 27 | TAAR1 antag conf inactive | Ga16 ag counter inactive | TAAR1 ag count inactive
COc1ccc(CNC(=O)C(c2ccco2)N(Cc2cccs2)C(=O)Cc2cccs2)cc1 (stereo not given)	TAAR1 antagonist 75 | TAAR1 nonsel count 35 | TAAR1 antag conf 63 | Ga16 ag counter inactive | TAAR1 ag count inactive
O=C(CCc1nc(-c2ccccc2)no1)NC1CCCCC1	none
CC1CCCN(C(=O)c2cccc(S(=O)(=O)NCc3ccccc3)c2)C1 (stereo not given)	none (no result: OXTR ag, OXTR potentiator, V1aR counter)
Cc1ccc(C(C(=O)NC2CCCC2)N(Cc2ccc3c(c2)OCO3)C(=O)Cc2cccs2)cc1 (stereo not given)	TAAR1 antagonist 66 | TAAR1 nonsel count 26 | TAAR1 antag conf 56 | Ga16 ag counter inactive | TAAR1 ag count inactive
CN(Cc1cnn(-c2ccccc2)c1)C(=O)c1cccc(S(=O)(=O)N(C)c2ccccc2)c1	TAAR1 antagonist 63 (no result: OXTR ag, OXTR potentiator, V1aR counter) | TAAR1 nonsel count 35 | TAAR1 antag conf inactive | Ga16 ag counter inactive | TAAR1 ag count inactive
O=C(COc1ccccc1)NCC(c1cccs1)N1CCOCC1 (stereo not given)	none
CCS(=O)(=O)N1Cc2ccccc2CC1C(=O)Nc1cc(S(C)(=O)=O)ccc1Cl (stereo not given)	none
CCS(=O)(=O)N1Cc2ccccc2CC1C(=O)Nc1nnc(SCc2ccc(C#N)cc2)s1 (stereo not given)	TAAR1 antagonist 68 | TAAR1 nonsel count 34 | TAAR1 antag conf 56 | Ga16 ag counter 12 | TAAR1 ag count inactive
CN(C)c1nc(Nc2ccc(Cl)cc2)nc(OCC#N)n1	TAAR1 antagonist 58 | TAAR1 nonsel count inactive | TAAR1 antag conf inactive | Ga16 ag counter inactive | TAAR1 ag count inactive
CCCOc1cccc(C(=O)N(Cc2ccco2)C2CCS(=O)(=O)C2)c1 (stereo not given)	TAAR1 antagonist 102 | TAAR1 nonsel count inactive | TAAR1 antag conf inactive | Ga16 ag counter inactive | TAAR1 ag count inactive
CCc1ccc(NC(=S)N(Cc2cccc(Br)c2)CC2CCC(C(=O)O)CC2)cc1 (stereo not given)	TAAR1 antagonist 61 | TAAR1 nonsel count inactive | TAAR1 antag conf inactive | Ga16 ag counter inactive | TAAR1 ag count inactive
CN=C(Nc1ccc2c(c1)OCO2)SC1CC(=O)N(c2ccccc2)C1=O (stereo not given)	none
O=C(COC(=O)Cc1c(Cl)cccc1Cl)Nc1ccccc1-c1ccccc1	TAAR1 antagonist 62 | TAAR1 nonsel count 22 | TAAR1 antag conf 52 | Ga16 ag counter inactive | TAAR1 ag count inactive
COc1cc(NC(=O)c2ccc(-c3cccc([N+](=O)[O-])c3)o2)ccc1NC(=O)C(C)C	TAAR1 antagonist 63.0 | TAAR1 nonsel count 30.9 | TAAR1 antag conf inactive | Ga16 ag counter inactive | TAAR1 ag count inactive
C[C@H](NC(=O)c1[nH]cnc1C(=O)Nc1ccc(CNC(=O)OC(C)(C)C)cc1)C(=O)OCc1ccccc1	TAAR1 antagonist 67 | TAAR1 nonsel count 34 | TAAR1 antag conf 52 | Ga16 ag counter inactive | TAAR1 ag count inactive
COc1ccc(CNC(=O)C(c2ccc(C)cc2)N(Cc2cccs2)C(=O)c2ccc3c(c2)OCCO3)cc1 (stereo not given)	TAAR1 antagonist 66 | TAAR1 nonsel count 31 | TAAR1 antag conf 52 | Ga16 ag counter 15 | TAAR1 ag count inactive
CCOc1ccc(/C=N/NC(=O)c2ccc(Cn3cc(Br)cn3)o2)cc1	none
COc1ccc(N2CCN(C(=O)c3cc(C)oc3C)CC2)cc1	none
CC(C)(C)OC(=O)CNC(=O)c1[nH]cnc1C(=O)NCC(=O)OCc1ccccc1	TAAR1 antagonist 70 | TAAR1 nonsel count 31 | TAAR1 antag conf 56 | Ga16 ag counter inactive | TAAR1 ag count inactive
COc1ccc(OC)c(-c2oc3ccccc3c(=O)c2O)c1	none
COc1ccccc1S(=O)(=O)Cc1ccc(C(=O)N2CCN(c3cccc(Cl)c3)CC2)o1	TAAR1 antagonist 65 | TAAR1 nonsel count 40 | TAAR1 antag conf 61 | Ga16 ag counter 13 | TAAR1 ag count inactive
O=C(CNC(=O)c1[nH]cnc1C(=O)NC(c1ccccc1)c1ccccc1)OCc1ccccc1	TAAR1 antagonist 68 | TAAR1 nonsel count 26 | TAAR1 antag conf inactive | Ga16 ag counter inactive | TAAR1 ag count inactive
CN1CCN(c2ccc(NC(=O)COc3ccccc3[N+](=O)[O-])cc2)CC1	none
COc1cccc(NC(=O)CSC2=NN3CCCC(=O)N=C3S2)c1	TAAR1 antagonist 104 | TAAR1 nonsel count inactive | TAAR1 antag conf inactive | Ga16 ag counter inactive | TAAR1 ag count inactive

Bioassay records from PubChem BioAssay.
